Like-named read-outs stand apart in the source and are kept apart here.
How the values were obtained:
P. falciparum Dd2 = test: In vitro P. falciparum blood-stage growth inhibition assay; format: cell-based, Plasmodium falciparum
[1] = Plasma protein binding assay; format: in vitro ADME
How it was run: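 Binding was measured by equilibrium dialysis in a RED device. Compound at 5 µM, in duplicate, was placed in mouse plasma (0.95% acetonitrile, 0.05% DMSO) against PBS pH 7.4. Incubation was 5 h at 37 °C with 350 r.p.m. orbital shaking. Both sides were analysed by UPLC–MS with single-ion detection.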

[2] = Metabolic stability assay, mouse liver microsomes; format: in vitro ADME
How it was run: (§1)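 Liver microsomes (0.2 mg ml−1) were incubated with compound (0.5 and 5 µM) plus NADPH for 0, 10 and 90 min. Human microsomes or mouse CD-1 microsomes were used, as named in each line. Compound depletion was measured by LC–MS/MS and used to estimate Km, Vmax and half-life.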

[3] = Metabolic stability assay, human liver microsomes; format: in vitro ADME
How it was run: as §1

HepG2 cell line = test: Mammalian cell cytotoxicity assay; format: cell-based, human; conditions: for CC50: read-out: HepG2 CC50, 72 h
How it was run: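 HepG2, A549 or HEK293 cells were grown in DMEM with 10% FBS and 1% antibiotic–antimycotic and tested mycoplasma-free. Cells (1 × 10^6) were seeded one day before treatment. They were exposed to ascending compound doses for 72 h, and viability was read by CellTiter-Glo.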

Solubility assay in PBS = format: physicochemical; conditions: PBS pH 7.4 with 1% DMSO
How it was run: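 Compound was prepared at 100 µM in triplicate, both in 100% DMSO and in PBS pH 7.4 with 1% DMSO. Samples were shaken at 750 r.p.m. for 18 h at room temperature. Analysis was by UPLC–MS with single-ion detection. PBS response was fitted to a two-point calibration built from the DMSO samples.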

[4] = Mouse pharmacokinetics assay; format: in vivo; conditions: CD-1 mice; for AUC0-t: t = 24 h; for F: printed in the IV (3) column, PO (10) vs IV (3) mg/kg
How it was run: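 Female CD-1 mice received single intravenous and oral doses. Parameters were estimated by non-compartmental analysis.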

hERG channel = hERG channel (Homo sapiens, UniProt Q12809); test: hERG channel inhibition assay; format: cell-based; conditions: read-out: hERG IC50; IKr
How it was run: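 hERG current was measured in hERG-expressing cell lines by automated patch clamp (QPatch-HTX).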

[5] = test system: P. falciparum (NF54) male and female stage-V gametocytes; test: Dual gamete formation assay; format: cell-based, Plasmodium falciparum
[6] = test system: P. falciparum (NF54) liver stage; test: In vitro P. falciparum liver-stage assay; format: cell-based, Plasmodium falciparum
[7] = test system: P. falciparum (NF54) gametocytes; test: In vitro transmission-blocking imaging assay; format: cell-based, Plasmodium falciparum
How it was run: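 Highly synchronous NF54 pf-LUC-GFP gametocytes were induced from a single asexual cycle. They were exposed to 16 compound doses, with final controls of 0.4% DMSO and 5 µM puromycin, for 72 h at 37 °C under 5% CO2/5% O2/90% N2 and 60% humidity. MitoTracker Red CM-H2XRos was then added overnight, and plates were imaged after ≥1 h at room temperature. IC50 came from a 4-parameter variable-slope fit.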

[8] = test system: P. falciparum 3D7 stage IV–V gametocytes; test: In vitro transmission-blocking assay; format: cell-based, Plasmodium falciparum; conditions: P. falciparum (3D7), Gametocyte (IV-V)
How it was run: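 3D7 cultures were treated 3 days with 50 mM N-acetyl-D-glucosamine to remove asexual parasites. Stage IV–V gametocytes were then isolated on a discontinuous Percoll gradient. Gametocytes (1.0 × 10^5 per well) were incubated with compound for 72 h. Viability was measured by CellTiter-Glo luminescence.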

[9] = test system: P. berghei (ANKA) liver stage; test: In vitro P. berghei liver-stage assay; format: cell-based, Plasmodium berghei; conditions: P. berghei (ANKA), Liver stage
How it was run: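 HepG2 cells (~17,500 per well, in duplicate) were cultured 18–24 h, then the medium was exchanged and compound added. After 1 h, 4,000 P. berghei ANKA GFP–luc sporozoites per well were added, freshly dissected from A. stephensi mosquitoes. Plates were spun 10 min at 1,000 r.p.m. and incubated 48 h at 37 °C. Parasite load was read by Bright-Glo luminescence.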

[10] = read-out: PfDd2 EC50, asexual blood-stage parasites (Dd2), SAR table
[11] = read-out: Pf, Dd2 EC50, blood stage

Sequence of hERG channel (Q12809 whole entry): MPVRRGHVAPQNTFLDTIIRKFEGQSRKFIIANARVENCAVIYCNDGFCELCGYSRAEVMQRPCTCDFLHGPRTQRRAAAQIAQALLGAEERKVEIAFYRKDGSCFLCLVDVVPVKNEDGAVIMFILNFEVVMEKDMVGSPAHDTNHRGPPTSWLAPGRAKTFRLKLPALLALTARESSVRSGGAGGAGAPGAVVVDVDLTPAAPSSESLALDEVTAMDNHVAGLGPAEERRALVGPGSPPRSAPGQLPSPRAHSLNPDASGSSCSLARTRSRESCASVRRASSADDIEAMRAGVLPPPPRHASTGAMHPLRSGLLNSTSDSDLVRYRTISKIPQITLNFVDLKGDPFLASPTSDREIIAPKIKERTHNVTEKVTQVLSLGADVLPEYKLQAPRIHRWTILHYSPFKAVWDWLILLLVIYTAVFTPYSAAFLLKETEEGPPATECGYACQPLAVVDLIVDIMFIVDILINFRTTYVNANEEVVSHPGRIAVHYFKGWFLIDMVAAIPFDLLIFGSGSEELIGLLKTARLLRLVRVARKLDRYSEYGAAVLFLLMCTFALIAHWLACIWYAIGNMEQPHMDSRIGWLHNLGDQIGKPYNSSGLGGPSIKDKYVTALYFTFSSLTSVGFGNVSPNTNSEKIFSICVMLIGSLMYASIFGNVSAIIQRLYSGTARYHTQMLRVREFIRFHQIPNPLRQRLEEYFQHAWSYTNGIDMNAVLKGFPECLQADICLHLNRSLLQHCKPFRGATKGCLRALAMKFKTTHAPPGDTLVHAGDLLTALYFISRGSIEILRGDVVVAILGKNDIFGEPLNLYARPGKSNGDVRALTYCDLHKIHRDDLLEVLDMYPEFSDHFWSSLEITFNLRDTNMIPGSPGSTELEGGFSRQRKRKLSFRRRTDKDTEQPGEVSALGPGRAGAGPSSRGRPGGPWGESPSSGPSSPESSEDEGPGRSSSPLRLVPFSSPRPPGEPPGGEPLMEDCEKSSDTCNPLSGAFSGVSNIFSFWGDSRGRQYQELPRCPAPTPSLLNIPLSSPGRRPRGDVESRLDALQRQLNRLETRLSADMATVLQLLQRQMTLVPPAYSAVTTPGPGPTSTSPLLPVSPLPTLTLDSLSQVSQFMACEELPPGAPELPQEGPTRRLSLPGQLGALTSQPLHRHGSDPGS

Compound: COc1ccc(NC(=O)N2CCCCN3[C@H](CN(C)C(C)C)[C@H](c4ccc(C#Cc5ccccc5)cc4)[C@@H]3C2)cc1 [BRD4716]
- EC50 (P. falciparum Dd2; [10]): 24 nM

Compound: COc1ccc(NC(=O)N2CCCCN3[C@H](CO)[C@H](c4ccc(C#Cc5ccccc5C#N)cc4)[C@@H]3C2)cc1 [BRC4873]
- EC50 (P. falciparum Dd2; [10]): 261 nM

Compound: COc1ccc(NC(=O)N2CCCCN3[C@H](CN4CCN(C)CC4)[C@H](c4ccc(C#Cc5ccccc5)cc4)[C@@H]3C2)cc1 [BRD6479]
- EC50 (P. falciparum Dd2; [10]): 158 nM

Compound: COc1ccc(NC(=O)N2CCCCN3[C@H](CN)[C@H](c4ccc(C#Cc5ccccc5)cc4)[C@@H]3C2)cc1 [BRD1095]
- EC99.9 (P. falciparum Dd2; P. falciparum Dd2): 60 nM
- EC50 (P. falciparum Dd2; [11]): 10 nM
- EC50 (P. falciparum Dd2; [10]): 10 nM
- Mouse Plasma protein binding [1]: 99.3%
- Mouse Clint [2]: < 20 µL/min/mg
- Human Clint [3]: < 20 µL/min/mg
- CC50 (HepG2 cell line): 15600 nM
- PBS solubility (Solubility assay in PBS): 25 µM
- AUC0-inf ([4]; IV (3) mg/kg): 14.9 µM·h
- CL ([4]; IV (3) mg/kg): 6.7 mL/min/kg
- MRT0-inf ([4]; IV (3) mg/kg): 39.2 h
- Vss ([4]; IV (3) mg/kg): 16 L/kg
- AUC0-t ([4]; IV (3) mg/kg): 7 ^¶ µM*hr
- Cmax ([4]; PO (10) mg/kg): 600 nM
- T1/2 ([4]; PO (10) mg/kg): 28.8 h
- Tmax ([4]; PO (10) mg/kg): 4 h
- AUC0-t ([4]; PO (10) mg/kg): 11.7 ^¶ µM*hr
- F [4]: 50%
- IC50 (hERG channel): 5100 nM

Compound: COc1ccc(NC(=O)N2CCCCN3[C@H](CO)[C@H](c4ccc(C#Cc5ccccc5)cc4)[C@@H]3C2)cc1 [BRD3444]
- EC50 (P. falciparum Dd2; P. falciparum (Dd2), Blood stage): 9 nM
- EC50 (P. falciparum Dd2; [11]): 9 nM
- EC50 (P. falciparum Dd2; [10]): 11 nM
- Potency across P. falciparum Dd2, PfscDHODH and Pf NITD609^R (P. falciparum Dd2; three P. falciparum strains): equipotent
- Mouse Plasma protein binding [1]: 99.9%
- Mouse Clint [2]: 248 µL/min/mg
- Human Clint [3]: 142 µL/min/mg
- Cytotoxicity (HepG2 cell line; HepG2 cell line): no significant cytotoxicity
- CC50 (HepG2 cell line): > 50000 nM
- EC50 ([5]; read-out: EC50, gamete formation, female (F)): 804 nM
- EC50 ([5]; read-out: EC50, gamete formation, male): ~1000 nM
- PBS solubility (Solubility assay in PBS): < 1 µM
- AUC0-inf ([4]; IV (3) mg/kg): 1.4 µM·h
- CL ([4]; IV (3) mg/kg): 72 mL/min/kg
- MRT0-inf ([4]; IV (3) mg/kg): 2.8 h
- T1/2 ([4]; IV (3) mg/kg): 3.7 h
- Vss ([4]; IV (3) mg/kg): 12 L/kg
- AUC0-t ([4]; IV (3) mg/kg): 1.2 ^¶ µM*hr
- AUC0-inf ([4]; PO (10) mg/kg): 4 µM·h
- Cmax ([4]; PO (10) mg/kg): 600 nM
- T1/2 ([4]; PO (10) mg/kg): 3.2 h
- Tmax ([4]; PO (10) mg/kg): 0.5 h
- AUC0-t ([4]; PO (10) mg/kg): 4 ^¶ µM*hr
- F [4]: 86%
- EC50 [6]: 1310 nM
- EC50 ([7]; read-out: EC50, early (E, stages I–III) gametocytes): 282 nM
- EC50 ([7]; read-out: EC50, late (L, stages IV–V) gametocytes): 1440 nM
- EC50 [8]: 663 nM
- EC50 [9]: 140 nM
- IC50 (hERG channel): 5200 nM

Compound: COc1ccc(NC(=O)N2CCCCCN3[C@H](CO)[C@H](c4ccc(C#Cc5ccccc5)cc4)[C@@H]3C2)cc1 [BRD0185]
- EC50 (P. falciparum Dd2; [10]): 87 nM

Compound: O=C1C(O)=C([C@H]2CC[C@H](c3ccc(Cl)cc3)CC2)C(=O)c2ccccc21 [atovaquone, reference compound]
- EC90 (P. falciparum Dd2; Plasmodium falciparum, DD2): 2 nM

Compound: COc1ccc(NC(=O)N2CCCCN3[C@H](CO)[C@H](c4ccc(C#CC5CC5)cc4)[C@@H]3C2)cc1 [BRD5774]
- EC50 (P. falciparum Dd2; [10]): 12200 nM
